{"source": "paper PMC7199185", "about": "(ACS applied materials & interfaces, 2019)", "key": {"E coli K12 biofilm": {"tested_on": "E coli K12 biofilm", "assay": "Biofilm formation inhibition, crystal violet staining", "type": "cell-based, Escherichia coli", "settings": "at 2 ug/mL"}, "[1]": {"tested_on": "HCEC (Immortalized Human Colonic Epithelial Cell)", "type": "cell-based", "settings": "24 h"}, "[2]": {"tested_on": "Acinetobacter baumannii ATCC 19606", "type": "cell-based", "settings": "ATCC 19606, pH 7"}, "Zeta potential": {"assay": "Zeta potential", "type": "physicochemical", "settings": "Aqueous solution of 2 mmolar concentration in pH 7"}, "[3]": {"tested_on": "Staphylococcus aureus ATCC 43300 MRSA", "type": "cell-based", "settings": "ATCC 43300, pH 7"}, "[4]": {"tested_on": "HaCaT (Immortalized Human Keratinocyte)", "type": "cell-based", "settings": "24 h"}, "[5]": {"tested_on": "Psedomonas aeruginosa ATCC 27853", "type": "cell-based, Pseudomonas aeruginosa", "settings": "ATCC 27853, pH 7"}, "[6]": {"tested_on": "Escherichia coli ATCC 25922", "type": "cell-based", "settings": "ATCC 25922, pH 7"}, "[7]": {"tested_on": "Klebsiella pneumoniae ATCC 700603", "type": "cell-based", "settings": "ATCC 700603, pH 7"}, "[8]": {"tested_on": "Cryptococcus neoformans var. grubii H99 ATCC 20882", "type": "cell-based", "settings": "ATCC 20882, pH 7"}, "[9]": {"tested_on": "Candida albicans ATCC 90028", "type": "cell-based", "settings": "ATCC 90028, pH 7"}, "S. aureus JE2 biofilm": {"tested_on": "S. aureus JE2 biofilm", "assay": "Biofilm formation inhibition, crystal violet staining", "type": "cell-based, Staphylococcus aureus", "settings": "at MIC", "outline": "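S. aureus JE2 initial inocula were exposed to test compound in two-fold dilutions from 16 to 4 μg/mL, with vancomycin or gentamicin at 4 to 1 μg/mL as comparators. Biofilm formed was quantified by crystal violet staining.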"}}, "data": [{"smiles": "CNC(C)C1CCC(N)C(OC2C(N)CC(N)C(OC3OCC(C)(O)C(NC)C3O)C2O)O1", "note": "(stereo not shown) [Gen, Gentamicin]", "values": [{"measurement": "reduction of E coli biofilm formation", "setting": "E coli K12 biofilm", "result": "about 54. 3%"}]}, {"smiles": "CCCCCCCC(=O)NCCCC[C@H](NC(=O)CCCCCCC)C(=O)N[C@@H](CCCCN)C(=O)N[C@@H](CCCCN)C(=O)N[C@@H](CCCCN)C(=O)N[C@@H](CCCCN)C(=O)N[C@@H](CCCCN)C(N)=O", "note": "[PA 8]", "values": [{"measurement": "IC50 HCEC", "setting": "[1]", "result": 19.3, "unit": "µg/mL"}, {"measurement": "MIC Ab (A. baumannii ATCC 19606)", "setting": "[2]", "result": ">32", "unit": "µg/mL"}, {"measurement": "Zeta potential", "setting": "Zeta potential", "result": "18.83 ± 1.69", "unit": "mV"}, {"measurement": "MIC Sa (S. aureus ATCC 43300 MRSA)", "setting": "[3]", "result": ">32", "unit": "µg/mL"}, {"measurement": "IC50 HaCaT", "setting": "[4]", "result": 40.4, "unit": "µg/mL"}, {"measurement": "MIC Pa (P. aeruginosa ATCC 27853)", "setting": "[5]", "result": ">32", "unit": "µg/mL"}, {"measurement": "MIC Ec (E. coli ATCC 25922)", "setting": "[6]", "result": ">32", "unit": "µg/mL"}, {"measurement": "MIC Kp (K. pneumoniae ATCC 700603)", "setting": "[7]", "result": ">32", "unit": "µg/mL"}, {"measurement": "MIC Cn (C. neoformans var. grubii H99 ATCC 20882)", "setting": "[8]", "result": ">32", "unit": "µg/mL"}, {"measurement": "MIC Ca (C. albicans ATCC 90028)", "setting": "[9]", "result": ">32", "unit": "µg/mL"}]}, {"smiles": "CCCCCCCCCCCCCCCCCC(=O)NCCCC[C@H](NC(=O)CCCCCCCCCCCCCCCCC)C(=O)N[C@@H](CCCCN)C(=O)N[C@@H](CCCCN)C(=O)N[C@@H](CCCCN)C(=O)N[C@@H](CCCCN)C(=O)N[C@@H](CCCCN)C(N)=O", "note": "[PA 9]", "values": [{"measurement": "Zeta potential", "setting": "Zeta potential", "result": "41.40 ± 1.05", "unit": "mV"}]}, {"smiles": "CN[C@H](CC(C)C)C(=O)N[C@H]1C(=O)N[C@@H](CC(N)=O)C(=O)N[C@H]2C(=O)N[C@H]3C(=O)N[C@H](C(=O)N[C@H](C(=O)O)c4cc(O)cc(O)c4-c4cc3ccc4O)[C@H](O)c3ccc(c(Cl)c3)Oc3cc2cc(c3O[C@@H]2O[C@H](CO)[C@@H](O)[C@H](O)[C@H]2O[C@H]2C[C@](C)(N)[C@H](O)[C@H](C)O2)Oc2ccc(cc2Cl)[C@H]1O", "note": "[Van, Vancomycin]", "values": [{"measurement": "reduction of MRSA biofilm formation", "setting": "S. aureus JE2 biofilm", "result": "up to 92.80 ± 0.68%"}]}]}
